How the values were obtained:
[1] = system: S1B1-20; test: In vitro concentration required to inhibit tumor activity on subclone of human colon carcinoma cells (S1-B1-20) resistant to bisantrene; assay type: functional, cell-based
Outline: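 S1-B1-20 cells (S1 clone of LS 174 T, selected in bisantrene over 12–16 weeks) plated at 20 000 cells/well with or without 20 μM bisantrene, plus test agent 0.1–80 μM from DMSO stock (final DMSO ≤0.1%). 3 days, 37 °C, 7% CO2. Survival by sulforhodamine B at 540 nm. IC50 from best-fit curve of difference score (survival alone minus survival with bisantrene) at 50; 2–4 sets of measurements.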

[2] = Partition coefficient (logP); assay type: physicochemical; conditions: octanol/water
[3] = In vitro concentration at which 50% of human colon carcinoma cells (S1-B1-20) resistant to bisantrene have survived; assay type: ADME, cell-based, S1B1-20; conditions: S1-B1-20 human colon carcinoma cells resistant to bisantrene, read-out: LD50 (the source's name)
Outline: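 S1-B1-20 cells (LS 174 T-derived S1 clone selected in bisantrene over 12–16 weeks), trypsinized, 20 000 cells/well. Test agent alone in DMSO (≤0.1% final), 0.1–80 µM, 3 days at 37 °C, 7% CO2. Survival by sulforhodamine B read at 540 nm versus untreated cells. Two to four measurement sets were made, and the value is the concentration giving 50% survival from a best-fit curve.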

[4] = system: Mus musculus; test: Relative tumor growth inhibition against human epidermoid carcinoma KB/8.5 implanted subcutaneously only in mice at 8 mg/kg (DOX); assay type: functional; conditions: route subcutaneous
Outline: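 KB/8.5 cells grown in RPMI 1640 with 5% fetal calf serum plus colchicine (10 ng/mL), which was removed for two passages. 8 × 10^6 cells were then implanted sc in athymic nude mice. At 100-300 mg tumor mass, mice were grouped 5-10/group. Doxorubicin was given as a single iv dose (8 mg/kg). Tumor mass was measured on day 14, and relative growth was compared with saline control.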

[5] = system: Mus musculus; test: Percent tumor growth inhibition against human epidermoid carcinoma KB/8.5 implanted subcutaneously in mice at 200 mg/kg of compound along with 8 mg/kg (DOX ) was determined; assay type: functional
Outline: (§1)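 Athymic nude mice bearing sc KB/8.5 tumors (8×10^6 cells, colchicine withdrawn for two passages), grouped at 100–300 mg tumor mass, 5–10 mice/group. Doxorubicin 8 mg/kg given once iv; reversal agent or placebo given sc 2 h before and 2 h after. Tumor mass on day 14 used for relative tumor growth versus doxorubicin alone; Student t-test on log RTG.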

[6] = system: Mus musculus; test: Percent tumor growth inhibition against human epidermoid carcinoma KB/8.5 implanted subcutaneously in mice at 100 mg/kg of compound along with 8 mg/kg (DOX ) was determined; assay type: functional; outline: as §1
[7] = system: Mus musculus; test: Percent increase in mean life span relative to treatment with an equivalent dose of vincristine alone at 25 mg/kg in mice with vincristine-resistantmurine leukemia P388/VCR cells; assay type: functional
Outline: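 CDF1 mice were implanted ip with 1 × 10^6 P388/VCR cells. Agent and 0.2 mg/kg vincristine were given simultaneously ip once daily, days 1–7. Mean survival over up to 30 days was compared with vincristine alone at an equivalent dose, giving % increase in life span. Student t-test was applied to mean survival time.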

[8] = system: Mus musculus; test: Percent increase in mean life span when 0.2 mg/kg vincristine was administered ip once daily on days 1-7, in mice infected with leukemia P388/VCR; assay type: functional; set-up: concentration or dose not given beside the values; conditions: route intraperitoneal
Outline: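 CDF1 mice bearing ip P388/VCR (1 × 10^6 cells) received 0.2 mg/kg vincristine ip once daily on days 1–7. Mean survival to 30 days was expressed as % increase in life span relative to placebo control.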

[9] = system: Mus musculus; test: Percent increase in mean life span in mice infected with leukemia P388/VCR, at 25 mg/Kg dose; assay type: functional
Outline: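 CDF1 mice (groups of 10–15) were implanted ip with 1 × 10^6 P388/VCR cells. Agent plus 0.2 mg/kg vincristine were given together ip once daily on days 1–7, starting 1 day post-implant, in cremophor/ethanol or propylene glycol/ethanol vehicle. Survival was recorded to 30 days. Result is the % increase in mean life span versus placebo control.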

| Compound | IC50 ([1]; Homo sapiens, S1B1-20) [µM] | logP ([2]; read-out: logP) | CC50 [3] [µM] | Relative tumor growth [4] | further results |
| --- | --- | --- | --- | --- | --- |
| COc1ccc(C(C#N)(Cc2cccc(CN3CCc4cc(OC)c(OC)cc4C3)c2)Sc2ccc(C)cc2)cc1OC (stereo not given) | 2.19 | 5.91 | 23.3 | – | – |
| COc1ccc(C(C#N)(CCCCCN2CCc3cc(OC)c(OCc4ccccc4)cc3C2)Sc2ccc(C)cc2)cc1OC (stereo not given) | 0.85 | 7.95 | 40 | 100 | TGI [5]: 71% |
| COc1cc2c(cc1O)CN(CCCCCC(C#N)(SC1CCCCC1)c1ccc(OC)c(OC)c1)CC2 (stereo not given) | – | 6 | – | – | – |
| COc1ccc2c(c1)CCN(CCCCCC(Sc1ccc(C)cc1)c1ccc(OC)c(OC)c1)C2 (stereo not given) | 3.09 | 7.88 | 22.2 | – | – |
| COc1cc2c(cc1OC)CN(CCCCCCC(Sc1ccc(C)cc1)c1ccc(F)cc1)CC2 (stereo not given) | 2.7 | 8.63 | 27 | – | – |
| COc1ccc(CC2c3cc(OC)c(OC)cc3CCN2CCCCCC(C#N)(Sc2ccc(C)cc2)c2ccc(OC)c(OC)c2)cc1OC (stereo not given) | 1.06 | 7.57 | 78.2 | 64 | TGI [5]: 58% |
| COc1ccc(C(C#N)(CCCCN2CCc3cc(OC)c(OC)cc3C2)Sc2ccc(C)cc2)cc1OC.ClCCl (stereo not given) | – | – | – | – | logP [2]: 5.65 |
| COc1ccc(C(C#N)(CCCCCN2CCc3cc(OC)c(OC)cc3C2)SC2CCCCC2)cc1OC (stereo not given) | 0.46 | 6.28 | 14 | 67 | TGI [6]: 69% |
| COc1ccc(C(C#N)(CCCCCN2CCc3cc(OC)c(OCCn4ccnc4)cc3C2)SC2CCCCC2)cc1OC (stereo not given) | 0.96 | 5.96 | 8.39 | – | – |
| COc1cc2c(cc1OC)CN(CCCCCC(Sc1ccc(C)cc1)c1ccc(OC(F)(F)F)cc1)CC2 (stereo not given) | 2.07 | 8.44 | 16.9 | 100 | TGI [6]: 51% |
| COc1ccc(C(CCCCCN2CCc3cc(OC)c(OC)cc3C2)SC2CCCCC2)cc1OC (stereo not given) | 0.73 | 7.33 | 16.1 | 67 | TGI [6]: 57% |
| CCCCCSC(CCCCCN1CCc2cc(OC)c(OC)cc2C1)c1ccc(OC)c(OC)c1 (stereo not given) | 0.5 | 5.66 | 16.3 | – | – |
| COc1ccc(C(C#N)(CC#CCCN2CCc3cc(OC)c(OC)cc3C2)Sc2ccc(C)cc2)cc1OC (stereo not given) | 0.97 | 5.52 | 36 | – | – |
| COc1cc2c(cc1O)CN(CCCCCC(C#N)(Sc1ccc(C)cc1)c1ccc(OC)c(OC)c1)CC2 (stereo not given) | 3.11 | 5.9 | 24.9 | – | – |
| COc1cc2c(cc1OC)CN(CCCCCCC(Sc1ccc(C)cc1)c1ccc(OC)c(OCCCl)c1)CC2 (stereo not given) | 0.96 | 8.54 | 10.3 | – | – |
| COc1cc2c(cc1O)CN(CCCCCC(C#N)(Sc1ccc(C)cc1)c1ccc(OC)c(OC)c1)C2 (stereo not given) | – | 5.78 | – | – | – |
| COc1ccc(C(C#N)(CCCN2CCc3cc(O)c(O)cc3C2C)Sc2ccc(C)cc2)cc1OC (stereo not given) | 4.7 | 4.92 | – | – | – |
| COc1ccc(C(CCCCCCN2Cc3cc(OC)c(OC)cc3C2)Sc2ccc(C)cc2)cc1OC (stereo not given) | 1.84 | 7.32 | 22.1 | 75 | TGI [6]: 60% |
| COc1ccc(C(C#N)(CCCCCN2Cc3cc(Cl)c(Cl)cc3C2)Sc2ccc(C)cc2)cc1OC (stereo not given) | 10.5 | 7.4 | – | 57 | TGI [5]: 94% |
| COc1ccc(C(CCCCCN2CCc3cc4c(cc3C2)OCO4)Sc2ccc(C)cc2)cc1OC (stereo not given) | – | 7.31 | 24.9 | 100 | TGI [5]: 57% |
| COc1ccc(C(C#N)(CCCCCN2Cc3cc(OC)c(OCCCl)cc3C2)Sc2ccc(C)cc2)cc1OC (stereo not given) | – | 6.14 | – | – | – |

| Compound | IC50 ([1]; Homo sapiens, S1B1-20) [µM] | logP ([2]; read-out: logP) | CC50 [3] [µM] | Relative tumor growth [4] | further results |
| --- | --- | --- | --- | --- | --- |
| COc1ccc(C(CCCCCN2CCc3cc(OC)c(OC)cc3C2)SC(C)(C)C)cc1OC (stereo not given) | 3.58 | 6.54 | 76.8 | 67 | TGI [5]: 53% |
| COc1ccc(C(CCCCCN2CCc3cc(OC)c(OC)cc3C2)SCc2ccccc2)cc1OC (stereo not given) | 1.98 | 6.63 | 15.1 | 77 | TGI [6]: 68% |
| COc1ccc(C(C#N)(CCCCCN2CCc3cc(OC)c(OCCCl)cc3C2)SC2CCCCC2)cc1OC (stereo not given) | – | 6.87 | – | – | – |
| COc1ccc(C(CCCCCCN2CCc3cc(OC)c(OC)cc3C2)Sc2ccc(C)cc2)cc1O (stereo not given) | 0.84 | 7.67 | 13.1 | 75 | TGI [5]: 54% |
| COc1ccc(C(C#N)(CCCCCN2CCc3cc(OC)c(OC)cc3C2)Sc2ccccn2)cc1OC (stereo not given) | 2.12 | 4.72 | 50.8 | – | – |
| COc1ccc(C(CCCCCCN2CCc3cc(OC)c(OC)cc3C2)Sc2ccc(C)cc2)cc1OC (stereo not given) | 0.9 | 7.95 | 13.2 | 45 | TGI [6]: 64% |
| COc1ccc(C(CCCCCCN2CCc3cc(OC)c(OC)c(OC)c3C2)Sc2ccc(C)cc2)cc1OC (stereo not given) | 0.7 | 7.38 | 14 | 64 | TGI [6]: 54% |
| COc1ccc(C(C#N)(CCCCCN2CCc3cc(OC)c(OCCN(C)C)cc3C2)Sc2ccc(C)cc2)cc1OC (stereo not given) | – | 6.1 | 6.68 | – | – |
| COc1ccc(C(C#N)(CCCCCN2CCc3cc4c(cc3C2)OCO4)Sc2ccc(C)cc2)cc1OC (stereo not given) | 3.09 | 6.08 | 30 | – | ILS at 25 mg/kg [7]: 16%; ILS [8]: 24%; ILS at 25 mg/kg [9]: 38% |
| COc1ccc(C(C#N)(CCCCCN2Cc3cc(OC)c(OCCn4ccnc4)cc3C2)Sc2ccc(C)cc2)cc1OC (stereo not given) | 0.5 | 5.23 | 8.37 | – | – |
| COc1cc2c(cc1OC)CN(CCCCCCC(Sc1ccc(C)cc1)c1ccc(OC)c(O[Si](C)(C)C(C)(C)C)c1)CC2 (stereo not given) | 10.7 | – | 49.1 | – | logP [2]: 11.68 |
| COc1ccc(C(C#N)(CCCCCN2CCc3ccccc3C2)Sc2ccc(C)cc2)cc1OC (stereo not given) | 2.56 | 6.72 | 24.7 | – | ILS at 25 mg/kg [7]: 11%; ILS [8]: 14%; ILS at 25 mg/kg [9]: 27% |
| COc1ccc(C(C#N)(CCCCN2CCc3cc(OC)c(OC)cc3C2)Sc2ccc(C)cc2)cc1OC (stereo not given) | 0.62 | 5.65 | 41.8 | – | – |
| COc1ccc(C(CCCN2CCc3cc(OC)c(OC)cc3C2)Sc2ccc(C)cc2)cc1OC (stereo not given) | 1.23 | 6.36 | 25.8 | – | – |
| COc1cc2c(cc1OC)CN(CCCCCC(Sc1ccc(C)cc1)c1ccc3c(c1)OCO3)CC2 (stereo not given) | 0.5 | 7.31 | 15.9 | 100 | TGI [5]: 39% |
| CCC(CCCCCN1CCc2cc(OC)c(OC)cc2C1)(Sc1ccc(C)cc1)c1ccc(OC)c(OC)c1 (stereo not given) | 1.23 | 8.34 | 11.8 | 77 | TGI [6]: 72% |
| COc1cc2c(cc1OC)CN(CCCCCCC(Sc1ccc(C)cc1)c1ccc(OC)c(OCCn3ccnc3)c1)CC2 (stereo in doubt; 37b) | – | 7.63 | 5.52 | – | Relative tumor growth ([4]; 8 mg/kg): 72; IC50 ([1]; s1b1-20): 0.69 µM; TGI [6]: 67% |
| COc1ccc(C(C#N)(CCCCCN2Cc3cc(OC)c(OC)cc3C2)SC2CCCCC2)cc1OC (stereo in doubt; 46) | 0.26 | 5.65 | 11.8 | – | – |
| COc1ccc(C(C#N)(CCCCCN2CCc3cc(OC)c(OCCn4ccnc4)cc3C2)Sc2ccc(C)cc2)cc1OC (stereo in doubt; 48) | 0.53 | 5.86 | 11.6 | – | – |
| COc1ccc(CCN(C)CCCC(C#N)(c2ccc(OC)c(OC)c2)C(C)C)cc1OC (stereo not given) [VERAPAMIL] | 17.3 | – | – | – | – |

From ChEMBL document CHEMBL1132241, “Novel multidrug resistance reversal agents” (J Med Chem, 1999)
